Bioassay records from PubChem BioAssay.
Ins promoter up – MIN6 insulin promoter up-regulation; MIN6 insulin promoter-GFP reporter, high-content imaging; stronger effect = higher value; z-score at 5 µM; hit rate 0.3% among 190,000; AID 1625;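 active = z-score above 3 at 5 µM with at least 500 cells counted in the well; inconclusive = wells under 500 cells, flagged as cytotoxic or low count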
Insulin prom inh – TRM-6 insulin promoter activity inhibition; inhibition, % at 2 µM; hit rate 0.9% among 130,000; TRM-6 cells (human fetal islet line), insulin promoter-eGFP reporter, imaging; reporter expression induced with tamoxifen;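 active = inhibition above the mean plus 3 SD, with well images judged a real hit on visual review, cut at about 60% in these data, passing the limit was not always enough; inconclusive = inhibition over the cutoff but images rejected on review; inactive = inhibition not above the cutoff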
Autophagy HCS – autophagy modulation, high-content screen; MEF GFP-LC3 puncta imaging; test concentration mostly 10 µM; calls only at 10 µM (by protocol); hit rate 0.98% among 190,000;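 active = percentage of spot-positive cells more than 3 SD above its plate mean, without a fluorescence outlier flag or 80% toxicity; inconclusive = no clear call, values can overlap the other calls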;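 also: spot-positive cell cutoff set from DMSO-treated cells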
PERK inh – inhibitors of human PERK kinase | hit rate 0.17% among 220,000 | Q9NZJ5 | CHO PERK-DD fusion, SEAP luminescence translation reporter | inhibition, % at 5.6 µM | AID 1416;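 active = inhibition above the mean inhibition of all tested compounds plus 3 SD, set separately per screening campaign, cut at about 2.9% in these data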;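 also: PERK kinase domain activated by AP20187 dimerizer at 100 nM; 0% = DMSO with dimerizer and 100% = rapamycin at 8.4 µM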
Target sequence (Q9NZJ5 whole entry, looked up, the tested form may be a part): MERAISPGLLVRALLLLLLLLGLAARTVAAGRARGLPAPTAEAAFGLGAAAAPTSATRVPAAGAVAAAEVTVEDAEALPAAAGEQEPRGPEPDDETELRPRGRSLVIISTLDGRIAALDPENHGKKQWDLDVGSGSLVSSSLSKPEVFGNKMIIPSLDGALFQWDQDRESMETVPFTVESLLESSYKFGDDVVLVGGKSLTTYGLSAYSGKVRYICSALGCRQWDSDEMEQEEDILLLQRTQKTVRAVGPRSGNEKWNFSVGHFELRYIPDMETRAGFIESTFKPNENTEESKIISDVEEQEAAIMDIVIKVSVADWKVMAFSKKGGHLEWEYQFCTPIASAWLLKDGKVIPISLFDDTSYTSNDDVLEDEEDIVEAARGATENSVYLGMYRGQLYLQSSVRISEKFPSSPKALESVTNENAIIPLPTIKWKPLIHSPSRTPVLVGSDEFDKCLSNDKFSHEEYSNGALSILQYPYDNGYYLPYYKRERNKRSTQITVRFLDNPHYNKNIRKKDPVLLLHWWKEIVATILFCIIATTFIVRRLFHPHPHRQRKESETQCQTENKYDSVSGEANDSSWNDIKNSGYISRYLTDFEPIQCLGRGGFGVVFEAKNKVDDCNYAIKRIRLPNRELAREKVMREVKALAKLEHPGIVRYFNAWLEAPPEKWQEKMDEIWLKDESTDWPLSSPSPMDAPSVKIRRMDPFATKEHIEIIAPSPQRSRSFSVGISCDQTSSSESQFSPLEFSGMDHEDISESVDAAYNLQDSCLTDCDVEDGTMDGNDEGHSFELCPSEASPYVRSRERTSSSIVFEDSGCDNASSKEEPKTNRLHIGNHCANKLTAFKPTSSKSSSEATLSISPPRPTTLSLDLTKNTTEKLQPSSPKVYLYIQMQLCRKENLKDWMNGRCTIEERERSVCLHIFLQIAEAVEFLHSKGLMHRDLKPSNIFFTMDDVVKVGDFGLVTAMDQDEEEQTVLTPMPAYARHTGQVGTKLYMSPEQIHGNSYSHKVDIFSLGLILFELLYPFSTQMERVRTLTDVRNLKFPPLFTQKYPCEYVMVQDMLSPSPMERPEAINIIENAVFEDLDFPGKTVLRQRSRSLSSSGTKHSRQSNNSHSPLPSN
Dynein cargo inh – blocks dynein driven cargo transport along microtubules; AID 1381; hit rate 0.47% among 220,000; z-score, hits read low; 3617.4 mouse cells, GR-EGFP nuclear translocation imaging; test concentration mostly 20 µM; stimulated with dexamethasone, 1 µM; stronger effect = lower value;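 active = plate z-score of nuclear minus cytoplasmic receptor signal below a set negative limit, without overly bright fluorescence or cell loss, cut at about -3.5 in these data, passing the limit was not always enough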;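 also: z-score of nuclear minus cytoplasmic ring GR-EGFP intensity difference per well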
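Buffer or medium: Induction medium lacking tetracycline, stripped serum | Also added: Dexamethasone agonist, 1.0 µM final, for 30 min | Timing: 48 h induction, 1 h compound, 30 min dex at 37 °C | Detection: Formaldehyde fixation, Hoechst nuclear stain, 10x automated fluorescence imaging | Measure: Nuclear versus cytoplasmic GR-EGFP signal, averaged per well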
Dynein inh conf – dynein cargo transport inhibition, confirmation | shares compounds with Dynein cargo inh | 3617.4 GR-EGFP nuclear translocation imaging, dexamethasone-induced | calls only at 20 µM | hit rate 69% among 1,000;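 active = inhibition of receptor movement into the nucleus at or above a set limit in both runs, with normal cell brightness and cell count; inconclusive = limit reached in only one run, brightness and count normal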;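 also: dexamethasone at 1 µM final in well for 30 min; nuclear minus cytoplasmic GR-EGFP mean intensity difference in channel 2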
Starred values were filed as active, the others as inactive; i = inactive; u = inconclusive; x = no result shown; + = active, no number. Most compounds without a hit are left out; they make up all but 2.1% or so of the library.

SMILES	Ins promoter up	Insulin prom inh	Autophagy HCS	PERK inh	Dynein cargo inh	Dynein inh conf
CC(=O)Nc1ccc(OC(F)(F)C(F)C(F)(F)F)c(NC(C)=O)c1 (stereo not given)	x	x	i	0	-0.052	x
N#Cc1c(Cl)c(Cl)c2nnc(-c3ccc(Br)cc3)n2c1Cl	0.96	x	i	0	-6.3*	+
O=C(Nc1ccccc1)c1cccc(Cn2cc(C(F)(F)F)ccc2=O)c1	x	x	x	-1	2.1	x
Cc1cc(C)c(S(=O)(=O)ON2C(=O)c3ccccc3C2=O)cc1C	x	-22	i	1	-6.1*	+
Cc1cccc(N2C(N)=C(C#N)C(C#N)(C#N)C2c2ccccc2)c1 (stereo not given)	0.14	x	i	-1	-1.3	x
COC(Cc1n[nH]c(=S)n1-c1ccc(Cl)cc1)OC	x	-11	i	1	0.7	x
CC(=O)N1CCC(N(CCN2CCOCC2)C(=S)Nc2c(C)cccc2C)CC1	-0.89	11	i	1	-0.23	x
Cc1ccc([N+](=O)[O-])cc1NC(=O)Nc1cccc(F)c1	-0.9	x	x	0	0.073	x
Cc1ccc(/C=C2\CCC3=C2OC(N)=C(C#N)C3c2ccc(C)cc2)cc1 (stereo not given)	2.1	x	+	-1	-9	i
Cc1cc(C)c2c(=O)n(CC(=O)NCCCN3CCN(c4ccccc4F)CC3)sc2n1	1.4	x	i	1	-7.9*	+
CCOC(=O)c1c2ccc(OCC(=O)N/N=C/c3ccc(Cl)cc3)cc2n2ccccc12	1.6	x	+	1	-3.8	i
COc1ccc(N2C(=O)CC(Sc3nnnn3-c3ccc(F)cc3)C2=O)cc1 (stereo not given)	-0.52	x	i	0	-4	+
Brc1ccc(/C=N/Nc2nncc(-c3ccccc3)n2)o1	-0.11	57	i	0	1.7	x
CN(C)c1cccc(C(=O)OCC(=O)NCC2CCCO2)c1 (stereo not given)	1.2	x	i	1	0.09	x
O=C(NCc1cccnc1)/C(=C\c1ccc(-c2ccc(Cl)c(Cl)c2)o1)S(=O)(=O)c1ccccc1	-1.7	-93	i	-1	-4.2*	+
O=C(/C=C/c1ccco1)Nc1ccccc1N1CCCC1	0.3	x	i	1	-3.6*	i
COc1ccc(/C=C/C(=O)c2cc(F)ccc2OC(=O)c2ccccc2OC)cc1OC	x	-150	i	-1	-3.9*	+
Cc1nnc(NC(=O)CSc2nnc(NC(=O)C(C)(C)C)s2)s1	0.53	11	i	3	-0.44	x
COC(=O)C1=C(C)N(C)C(=O)NC1c1ccccc1 (stereo not given)	-0.63	0	i	-1	2.2	x
CCCN1C(=O)/C(=C\c2ccncc2)SC1=Nc1ccccc1	-0.46	18	i	0	-4.4*	i
CN(C)S(=O)(=O)c1ccc(NC=O)cc1	-0.39	20	i	0	1.3	x
CCOc1cc(/C=N/O)ccc1OCc1ccc([N+](=O)[O-])cc1	0.05	-10	i	-1	-0.69	x
N#C/C(=C/c1ccc(N2CCCCCC2)o1)c1ccc(Cl)cc1	x	-54	u	-1	-6.1	i
CCC1=C2CC[C@H]3C(=O)N(c4ccccc4)C(=O)[C@H]3[C@H]2[C@@]2(C)C(=NCc3ccccc3)OC(=O)N2C1=O	0.28	x	x	x	-4.2*	+
CCOC(=O)c1ccc(N=c2sc(C(=O)OC)cc(=O)n2-c2ccc(C(=O)OCC)cc2)cc1	0.18	10	i	0	-3.3	x
SMILES	Ins promoter up	Insulin prom inh	Autophagy HCS	PERK inh	Dynein cargo inh	Dynein inh conf
CCOC(=O)/C=C/C(=O)Nc1ccccc1-c1ccccc1NC(=O)/C=C/C(=O)OCC	0.5	x	i	0	-4.1*	+
CCOn1c(=O)c(-c2ccc(OC)cc2)[n+]([O-])c2ccccc21	-0.72	x	i	0	1.7	x
O=[N+]([O-])c1ccc(N/N=C/c2c[nH]c3ccccc23)cc1	x	-223	+	0	-8.4	+
N#Cc1cccc(NC(=O)CSc2ccc3c4c(cccc24)C(=O)c2ccccc2-3)c1	x	-233	+	0	-6	+
Cc1cc(C)cc(Cn2ncc(Cl)c(Cl)c2=O)c1	-0.27	16	i	1	-6.1*	+
Nc1cc(N)cc(C(=O)OCC(=O)Nc2cc(S(=O)(=O)N3CCCCC3)ccc2Cl)c1	-0.04	15	i	1	0.87	x
COc1cccc(/C=C/C(=O)c2cccc([N+](=O)[O-])c2)c1	-0.49	-53	i	2	-4.5*	+
O=C1CC(Sc2nnc(-c3ccccc3O)o2)C(=O)N1c1ccccc1 (stereo not given)	-0.78	x	i	1	-6.5*	i
CCOc1ccc(-c2cc(C(=O)OC)nc3c2c(=O)n(C)c(=O)n3C)cc1	-0.26	x	x	1	-0.52	x
CCOc1nc(C#N)nc(N2CCCCC2)n1	-0.01	x	i	1	-3.5*	+
CCCCCCc1cc2cc(C(=O)Nc3ccccc3OC)c(=O)oc2cc1O	-0.3	12	i	1	-0.51	x
CCNc1ccc(Br)cc(C(=O)/C=C/c2ccc(Cl)cc2Cl)c1=O	u	-25	i	0	-5.4	+
CS(=O)(=O)c1ccc(S(=O)CC(=O)Oc2ccc(Cl)cc2)c([N+](=O)[O-])c1 (stereo not given)	0.23	-240	i	1	-6.5*	+
O=C(c1ccc(Cl)cc1)c1c[nH]c(C(=O)C(Cl)(Cl)Cl)c1	-0.36	14	i	1	-3.7*	+
Cc1c(N=C2C=CC(=O)c3ccccc32)c(=O)n(-c2ccccc2)n1C	0.29	x	i	0	-4.7*	+
Cc1ccccc1-n1sc2cc(F)ccc2c1=O	1.6	-124	i	1	-4.8*	+
CC(=O)NS(=O)(=O)c1ccc(N=c2ssc3c2-c2ccc(C)cc2NC3(C)C)cc1	-0.13	14	i	0	-0.13	x
O=C(/C=C/c1ccccc1)c1ccc2c(c1)OCCCCO2	-0.99	x	i	0	-2.3	x
COc1cc(/C=C/C(=O)O)cc(OC)c1OC	0.83	x	x	1	2.2	x
Cc1ccc(C(=O)N/C(=C\c2ccc(-c3ccc(Cl)cc3)o2)C(=O)NCCCN(C)C)cc1	-0.13	x	i	0	-4.3*	i
Nc1ccc(Nc2ccccc2N)cc1	0.33	x	i	0	-1.1	x
Cc1nn2c(c1-c1ccc(Cl)cc1)N=C(c1ccco1)CC2c1ccccc1 (stereo not given)	x	-34	i	0	-0.24	x
O=S(=O)(c1ccccc1)N(C1=NCCS1)S(=O)(=O)c1ccccc1	-0.07	x	i	-1	-0.29	x
O=C(CSc1nncs1)NCCCc1ccccc1	0.59	-42	i	1	1.1	x
